Data set [1] deals with T1, 5-hydroxytryptamine receptor 1A (Rattus norvegicus, UniProt P19327).
T1 sequence (P19327 whole entry): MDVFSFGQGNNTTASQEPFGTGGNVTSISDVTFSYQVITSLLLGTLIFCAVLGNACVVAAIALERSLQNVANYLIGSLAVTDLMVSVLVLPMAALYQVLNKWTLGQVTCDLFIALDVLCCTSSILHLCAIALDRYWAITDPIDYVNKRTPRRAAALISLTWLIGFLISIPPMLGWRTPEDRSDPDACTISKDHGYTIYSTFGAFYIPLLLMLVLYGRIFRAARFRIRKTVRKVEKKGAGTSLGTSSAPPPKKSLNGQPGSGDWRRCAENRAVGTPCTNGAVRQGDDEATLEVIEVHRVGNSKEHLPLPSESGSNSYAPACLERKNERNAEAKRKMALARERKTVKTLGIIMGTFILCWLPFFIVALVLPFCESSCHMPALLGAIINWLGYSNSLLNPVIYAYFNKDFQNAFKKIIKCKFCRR
Kind of data set: In vitro inhibition of [3H]-8-hydroxy-2-(di-n-propylamino)tetralin binding to 5-hydroxytryptamine 1A receptor from rat hippocampal tissue.

For data set [2], the species on record is Rattus norvegicus. As to the kind of experiment: Concentration required to produce 50% block in avoidance responding in conditioned avoidance response test in rat. In kind it is functional. The gist of the method:
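Trained rats in shelf-jump and/or discrete-trial conditioned avoidance paradigms. Drug given ip or po to at least five rats per dose, with a control session before each drug run. Trials without avoidance (avoidance block) were counted per dose as a percentage of total trials, with control set at 100%. AB50 was taken from a least-squares dose-effect regression line.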

Data set [3] relates to Rattus norvegicus. Kind of data set: Concentration required to produce 50% block in avoidance responding in conditioned avoidance response test in rat following peroral administration. Format: functional. The gist of the method: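 Previously trained rats were given compound po at pretreatment time to at least five rats per dose in a conditioned avoidance paradigm (shelf-jump or discrete trial). A control session preceded each drug run. Trials without avoidance were counted as a % of total trials, with control set at 100%. AB50 came from a least-squares dose-effect regression line.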

The nature of data set [4]: Ratio of ED50 stereotyped behavior in mice. In kind it is functional.
In data set [5] the target is D(2) dopamine receptor (Rattus norvegicus) (UniProt P61169). Kind of data set: In vitro inhibition of [3H]spiperone binding to dopamine receptor D2 from rat brain limbic tissue at 1 uM. In kind it is tissue-based. Particulars: Limbic system.
A short description of data set [6]: Partition coefficient (logP). In kind it is physicochemical. The conditions noted are these: octanol/water.
The subject of data set [7] is Mus musculus. Kind of data set: Inhibition of apomorphine induced stereotyped behavior in mice after intraperitoneal administration. In kind it is functional. Particulars: ip. The gist of the method: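 Male CF-1 mice (20-25 g, acclimated ≥3 days) received ip compound in 0.25% Tween 80 at 1, 10, 30 and 60 mg/kg (six/dose), alongside vehicle controls. After 30 min they were challenged with apomorphine 1 mg/kg sc. Stereotypy was scored every 5 min and totaled over the 30-min session.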

Data set [8] deals with Mus musculus. Kind of data set: Inhibition of apomorphine induced climbing behavior in mice after intraperitoneal administration. In kind it is functional. The conditions noted are these: ip. The gist of the method: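 Male CF-1 mice (20-25 g), acclimated at least 3 days, received compound in 0.25% Tween 80 ip at 1, 10, 30 and 60 mg/kg (six/dose) or vehicle. 30 min later they were challenged with apomorphine 1 mg/kg sc. Climbing was scored every 5 min and totaled over 30 min.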

The target in a further data set is D(2) dopamine receptor (Rattus norvegicus, UniProt P61169). As to the kind of experiment: In vitro inhibition of [3H]spiperone binding to Dopamine receptor D2 from rat brain limbic tissue. Format: tissue-based, Limbic system. Put shortly: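 Limbic tissue (nucleus accumbens, septum, olfactory tubercle) from Sprague-Dawley rats, washed membranes at 0.2-0.3 mg protein. Incubated with 0.3 nM [3H]spiroperidol and a range of drug concentrations, 10 min at 37 °C, in Tris buffer pH 7.1 with NaCl, KCl, CaCl2, ascorbate and pargyline. Filtered through GF/B and counted by scintillation. Nonspecific binding defined with 1 μM (+)-butaclamol.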

The target in data set [9] is T2, 5-hydroxytryptamine receptor 1A (Rattus norvegicus) (UniProt P19327).
T2 sequence (whole entry): T1 sequence (P19327 whole entry)
Kind of data set: In vitro inhibition of [3H]-8-hydroxy-2-(di-n-propylamino)tetralin binding to 5-hydroxytryptamine 1A receptor from rat hippocampal tissue at 1 uM. Particulars: Hippocampus.

Data set [10] concerns the target T2, 5-hydroxytryptamine receptor 1A (Rattus norvegicus). As to the kind of experiment: In vitro inhibition of [3H]-8-hydroxy-2-(di-n-propylamino)tetralin binding to 5-hydroxytryptamine 1A receptor from rat hippocampal tissue. The conditions noted are these: Hippocampus; concentration not given here.
Data set [11] relates to Mus musculus. Kind of data set: Inhibition of apomorphine induced stereotyped behavior (i.p.). The conditions noted are these: ip. Format: functional.
Data set [12] concerns the target D(2) dopamine receptor (Rattus norvegicus) (UniProt P61169). As to the kind of experiment: In vitro inhibition of [3H]spiperone binding to Dopamine receptor D2 from rat brain limbic tissue at 10 uM. In kind it is tissue-based. The conditions noted are these: Limbic system.

Chain of D(2) dopamine receptor (P61169 whole entry): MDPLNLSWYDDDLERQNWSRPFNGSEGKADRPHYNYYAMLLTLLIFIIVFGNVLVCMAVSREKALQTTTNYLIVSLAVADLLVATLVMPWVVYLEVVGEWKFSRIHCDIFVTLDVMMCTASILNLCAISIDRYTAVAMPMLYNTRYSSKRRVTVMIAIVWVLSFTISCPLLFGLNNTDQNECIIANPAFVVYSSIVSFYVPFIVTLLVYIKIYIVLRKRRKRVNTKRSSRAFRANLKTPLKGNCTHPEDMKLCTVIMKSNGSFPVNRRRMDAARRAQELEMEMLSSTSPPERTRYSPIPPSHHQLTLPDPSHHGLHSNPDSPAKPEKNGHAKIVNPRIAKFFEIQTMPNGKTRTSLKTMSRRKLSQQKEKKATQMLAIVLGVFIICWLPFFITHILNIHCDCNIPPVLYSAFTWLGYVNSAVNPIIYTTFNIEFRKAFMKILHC
Chain of D(2) dopamine receptor (Rattus norvegicus) (P61169 whole entry): as above

In turn, `O=C1c2ccccc2S(=O)(=O)N1CCCCN1CCN(c2ncccn2)CC1` [IPSAPIRONE] showed a Ki in data set [1] of 10 nM. For the same compound, the AB50 was determined as 19 mg/kg in the data set listed under Rattus norvegicus [2] and 42 mg/kg with Rattus norvegicus [3].

For `Cl.O=C1C2C3C=CC(C4C=CC43)C2C(=O)N1CCCCN1CCN(c2ncccn2)CC1` (centres undefined), the Ratio in [4] turned out to be 7.6. The AB50 in the data set listed under Rattus norvegicus [2] was 13 mg/kg. In data set [5], this compound came in with an inhibition of 59%. The same compound displayed a logP in data set [6] of 1.79.

`Cl.O=C1C2C3C=CC(C4CCC34)C2C(=O)N1CCCCN1CCN(c2cnccn2)CC1` (centres undefined): in [4], the Ratio turned out to be 2.1. Further, the AB50 in the data set listed under Rattus norvegicus [2] amounted to 60 mg/kg. This compound also yielded an inhibition in data set [5] of 48%. The ED50 was determined as 32 mg/kg in the data set with Mus musculus [7] and 15 mg/kg in the data set on Mus musculus [8].

For `Cl.O=C1C2C3C=CC(C4CC34)C2C(=O)N1CCCCN1CCN(c2ncccn2)CC1` (centres undefined), the Ki turned out to be 38 nM in data set [1] and 488 nM at D(2) dopamine receptor. Further, the AB50 in the data set filed under Rattus norvegicus [2] was determined as 40 mg/kg. In addition, in data set [6], the logP turned out to be 1.73.

`Cl.O=C1C2C3C=CC(C4CC34)C2C(=O)N1CCCCN1CCN(c2cnccn2)CC1` (centres undefined): the Ratio in [4] was 2.35. For the same compound, in the data set listed under Rattus norvegicus [2], the AB50 came out at 49 mg/kg. Further, the inhibition in data set [5] is 33%; in [9], 68%. Also, the ED50 with Mus musculus [7] amounted to 33 mg/kg; with Mus musculus [8], 14 mg/kg.

For the compound `Cl.O=C1C2C3C=CC(C4CCC34)C2C(=O)N1CCCCN1CCN(c2ccc(C(F)(F)F)cn2)CC1` (centres undefined), the AB50 in the data set listed under Rattus norvegicus [2] is >40 mg/kg. Further, the inhibition in [5] is 65%; in [10], 72%.

As to `Cl.O=C1C2C3CCC(C4CCC43)C2C(=O)N1CCCCN1CCN(c2ncccn2)CC1` (centres undefined), the Ki in data set [1] is 1 nM; at D(2) dopamine receptor it was 53 nM. Moreover, in the data set filed under Rattus norvegicus [2], the AB50 came out at 40 mg/kg. Also, in data set [6], the logP worked out at 2.09.

For `COc1ccccc1N1CCN(CCCCN2C(=O)C3C4C=CC(C5CC45)C3C2=O)CC1.Cl` (centres undefined), the ED50 in the data set with Mus musculus [11] and in the data set on Mus musculus [7] was 10 mg/kg in each case. Also, the Ratio in data set [4] amounted to 1. The Ki in data set [1] amounted to 1.3 nM; on D(2) dopamine receptor, 16 nM. Also, in the data set listed under Rattus norvegicus [2], the AB50 was determined as 40 mg/kg.

With `O=C1C2C3C=CC(C3)C2C(=O)N1CCCCN1CCN(c2ncccn2)CC1` (centres undefined), the figures for the Ki (in data set [1]; at D(2) dopamine receptor) were 42 nM and 248 nM, respectively. This compound also yielded an AB50 in the data set listed under Rattus norvegicus [2] of 5 mg/kg. The compound also registered a logP in data set [6] of 1.36.

`Cl.O=C1C2C3C=CC(C4CCC34)C2C(=O)N1CCCCN1CCN(c2ncccn2)CC1` (centres undefined) came in with a Ki in [1] of 1.3 nM. Also, the AB50 in the data set listed under Rattus norvegicus [2] amounted to 47 mg/kg. In data set [6], the logP amounted to 2.02.

In the data set filed under Rattus norvegicus [2], `Cl.O=C1C2C3C=CC(CCC3)C2C(=O)N1CCCCN1CCN(c2ncccn2)CC1` (centres undefined) returned an AB50 of 40 mg/kg. In [5], this compound registered an inhibition of 53%. Moreover, the logP in [6] is 1.94.

With `O=C1CC2(CCCC2)CC(=O)N1CCCCN1CCN(c2ncccn2)CC1` [BUSPIRONE], the AB50 in the data set listed under Rattus norvegicus [2] came out at 5 mg/kg; in the data set with Rattus norvegicus [3], 32 mg/kg.

In turn, `CC(C)=C1C2C=CC1C1C(=O)N(CCCCN3CCN(c4ncccn4)CC3)C(=O)C21.Cl` (centres undefined) came in with an inhibition in [12] of 50%. The AB50 in the data set filed under Rattus norvegicus [2] was >40 mg/kg.

A word on the Ki: it is a dissociation constant, usually derived from enzyme kinetics or from competition with a known ligand. As a reminder, the inhibition is the relative decrease from the control value, in per cent. Read a low inhibition as a weak effect. For orientation: logP means the decadic logarithm of the partition coefficient of the neutral form, usually between octanol and water. A high value points to a more lipophilic compound. What is called ED50 is the dose at which the effect has come halfway, by size or by number of responders.

The record behind these values is ChEMBL document CHEMBL1124154, “Polycyclic aryl- and heteroarylpiperazinyl imides as 5-HT1A receptor ligands and potential anxiolytic agents: synthesis and structure-activity relationship studies” (J Med Chem, 1988).
